Measured values reported in ChEMBL document CHEMBL4422614 (Eur J Med Chem, 2019).
Activity calls are given as the source filed them. No cut-off for these calls is given here.

How the values were obtained:
[1] = Drug metabolism in Sprague-Dawley rat liver microsomes assessed as metabolic rate up to 180 mins in presence of NADPH by UV-based LC-MS/MS analysis; type: ADME, Microsome; conditions: 3 h
[2] = target: 3',5'-cyclic-AMP phosphodiesterase 4D (Homo sapiens, UniProt Q08499); assay: Inhibition of human PDE4D2 (86 to 413 residues) catalytic domain using [3H]-cAMP as substrate after 15 mins by liquid scintillation counting method
Sequence of 3',5'-cyclic-AMP phosphodiesterase 4D (Q08499 whole entry, the tested form may be a part): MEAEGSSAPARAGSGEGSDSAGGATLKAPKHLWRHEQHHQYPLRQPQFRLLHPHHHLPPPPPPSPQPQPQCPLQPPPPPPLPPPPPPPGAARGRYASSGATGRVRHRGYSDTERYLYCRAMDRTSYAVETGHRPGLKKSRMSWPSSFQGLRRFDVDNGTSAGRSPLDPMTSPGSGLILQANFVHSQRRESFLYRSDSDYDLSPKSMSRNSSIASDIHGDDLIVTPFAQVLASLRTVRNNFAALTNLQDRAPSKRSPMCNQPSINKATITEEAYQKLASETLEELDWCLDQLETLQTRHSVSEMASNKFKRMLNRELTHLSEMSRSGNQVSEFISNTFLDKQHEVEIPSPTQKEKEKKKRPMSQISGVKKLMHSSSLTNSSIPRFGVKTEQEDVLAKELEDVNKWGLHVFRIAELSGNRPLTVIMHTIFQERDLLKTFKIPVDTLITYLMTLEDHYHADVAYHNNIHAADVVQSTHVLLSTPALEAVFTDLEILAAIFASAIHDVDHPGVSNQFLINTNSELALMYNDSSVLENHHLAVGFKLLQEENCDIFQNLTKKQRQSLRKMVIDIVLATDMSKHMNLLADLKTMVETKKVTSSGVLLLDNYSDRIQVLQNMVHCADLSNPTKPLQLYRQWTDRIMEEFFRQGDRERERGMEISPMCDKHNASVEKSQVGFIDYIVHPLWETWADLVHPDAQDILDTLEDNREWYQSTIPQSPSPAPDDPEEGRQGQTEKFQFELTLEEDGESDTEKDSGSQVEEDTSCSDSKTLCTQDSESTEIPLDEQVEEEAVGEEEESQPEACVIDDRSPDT

[3] = Antioxidant activity assessed as trolox equivalent of AAPH-induced radical scavenging activity at 10 to 20 uM preincubated for 10 mins followed by AAPH addition measured every minute for 120 mins by ORAC fluorescein assay; type: functional
In short: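 ORAC values are expressed as trolox equivalents, mean ± SD of three independent experiments.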

[4] = test system: SH-SY5Y; assay: Cytotoxicity against human SH-SY5Y cells assessed as effect on cell viability at 10 uM after 24 hrs by MTT assay; type: cell-based
In short: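 SH-SY5Y viability was measured by MTT after exposure to compounds at 10 µM. Results are percent of vehicle control from three independent experiments.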

[5] = Metal chelating activity assessed as inhibition of Cu2+-induced amyloid beta (1 to 42 residues) aggregation at 25 uM after 24 hrs by thioflavin-T fluorescence assay (reference value: 156%); set-up: scale not given: the % may be the effect or the level left
In short: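 Aβ1-42 was incubated with Cu(II) (CuSO4) with or without compound, and thioflavin T fluorescence was read. The Aβ-alone signal was set as 100%. Mean ± SD of three independent experiments.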

[6] = in vitro; conditions: PAMPA
[7] = Metal chelating activity assessed as inhibition of Cu(II)-induced amyloid beta (1 to 42 residues) aggregation at 25 uM after 24 hrs by thioflavin-T fluorescence assay (reference value: 156%); set-up: scale not given: the % may be the effect or the level left
In short: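 Aβ1-42 was incubated with CuSO4 with or without compound, and thioflavin T fluorescence was read. Fluorescence is given as percent of Aβ alone, as mean ± SD of three independent experiments.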

[8] = test system: Mus musculus; assay: Cognition enhancement activity in amyloid beta (25 to 35 residues) induced C57BL/6J mouse model of Alzheimer's disease assessed as decrease in escape latancy at 30 mg/kg/day, ig administered for 26 consecutive days by Morris water maze test; type: functional, organism-based
In short: (§1)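 Mice were randomized into 7 groups. All except sham got an ICV injection of Aβ25-35 (3 nmol); sham got the same volume of saline ICV. Dosing was intragastric daily for 26 days, with 0.5% CMC-Na as vehicle for sham and model. Body weight, diarrhea and emesis-like behavior were monitored.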

[9] = test system: Mus musculus; assay: Cognition enhancement activity in amyloid beta (25 to 35 residues) induced C57BL/6J mouse model of Alzheimer's disease assessed as swimming speed at 30 mg/kg/day, ig administered for 26 consecutive days by Morris water maze test (reference value: 15.6 +/- 2.4 cm/sec); type: functional; in short: as §1
[10] = test system: Mus musculus; assay: Cognition enhancement activity in amyloid beta (25 to 35 residues) induced C57BL/6J mouse model of Alzheimer's disease assessed as swimming speed at 4 mg/kg/day, ig administered for 26 consecutive days by Morris water maze test (reference value: 15.6 +/- 2.4 cm/sec); type: functional; in short: as §1
[11] = test system: Mus musculus; assay: Cognition enhancement activity in amyloid beta (25 to 35 residues) induced C57BL/6J mouse model of Alzheimer's disease assessed as swimming path length in virtual platform at 30 mg/kg/day, ig administered for 26 consecutive days by Morris water maze test (10.2 +/- 3.2 cm); type: functional; in short: as §1
[12] = test system: Mus musculus; assay: Cognition enhancement activity in amyloid beta (25 to 35 residues) induced C57BL/6J mouse model of Alzheimer's disease assessed as swimming time in effective region at 30 mg/kg/day, ig administered for 26 consecutive days by Morris water maze test (4.3 +/- 1.3 sec); type: functional; in short: as §1
[13] = test system: Mus musculus; assay: (§2) Neuroprotection in C57BL/6J mouse model of amyloid beta (25 to 35 residues) induced Alzheimer's disease assessed as reduction in ratio of apoptotic neuron in CA1 hippocampus region at 30 mg/kg/day, ig administered for 26 consecutive days by hematoxylin and eosin staining-based light microscopic analysis (reference value: 40.6 +/- 12.5%); type: ADME, organism-based; set-up: scale not given: the % may be the effect or the level left; conditions: in vivo, po
In short: (§3)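 Hippocampal CA1, CA3 and DG neurons were stained with H&E after the Aβ25-35 ICV model and 26-day intragastric dosing. Denatured cell index = denatured cells/total cells, n = 5. Values are mean ± SD, two-way ANOVA versus model.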

[14] = test system: Mus musculus; assay: as §2, with “in” for “in C57BL/6J mouse model of”, “induced C57BL/6J mouse model of” for “induced”, “CA3” for “CA1”, “80.2” for “40.6”, “8.6%)” for “12.5%)”; type: ADME, organism-based; set-up: scale not given: the % may be the effect or the level left; conditions: in vivo, po; in short: as §3
[15] = test system: Mus musculus; assay: as §2, with “in” for “in C57BL/6J mouse model of”, “induced C57BL/6J mouse model of” for “induced”, “DG” for “CA1”, “55.8” for “40.6”, “7.2%)” for “12.5%)”; type: ADME, organism-based; set-up: scale not given: the % may be the effect or the level left; conditions: in vivo, po; in short: as §3
[16] = Metal chelating activity assessed as inhibition of Cu(II)-induced amyloid beta (1 to 42 residues) aggregation at 25 uM after 24 hrs by TEM assay
In short: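 Samples were prepared as for the ThT assay. 10 µL aliquots were applied to carbon-coated copper grids for 2 min, then stained with 3% phosphotungstic acid for 2 min and imaged by transmission electron microscopy.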

[17] = in vitro; conditions: Sprague-Dawley, rat, liver microsomes

Work on `C[C@]12CC[C@H]3[C@@H](CCC4=CC(=O)CC[C@@]43C)[C@@H]1CC[C@@H]2O` [TESTOSTERONE] yielded a K [1] of 0.301 min⁻¹.

`COc1ccc(C(=O)Nc2ccc(O)c3ncccc23)cc1OC` showed an IC50 [2] of 7.63 µM and an Activity [3] of 1.34 equiv.

With `COc1ccc(C(=O)Nc2cc(Cl)c(O)c3ncccc23)cc1OC1CCCC1.Cl` the IC50 [2] was 3.13 µM, the Activity [3] was 0.56 equiv and the Activity [4] was “Toxic”. For the same compound, the Activity [5] was 70.2%.

In the case of `COc1ccc(C(=O)Nc2ccc3cccc(O)c3n2)cc1OC1CCCC1`, the IC50 [2] is reported as 4.64 µM, the Activity [3] is reported as 0.7 equiv and the Papp at 10 h, 100 ug/ml [6] is reported as 16.4 ×10⁻⁶ cm/s.

For `Oc1c(I)cc(Cl)c2cccnc12` [CLIOQUINOL], the Activity [3] was 0.6 equiv, the Activity [7] was 66% and the Activity [8] was “Active”. The Activity [9] was 16 cm/s, the Activity [10] was “Active” and the Activity [11] was 18 cm. It also gave a Time [12] of 5.8 s, an Activity [13] of 24.2% and an Activity [14] of 37.8%. The Activity [15] was 19.7%, the K [1] was 0.0194 min⁻¹ and the Activity [16] was “Active”. It also gave a Papp at 10 h, 100 ug/ml [6] of 5.2 ×10⁻⁶ cm/s and a half-life [17] of 35.8 min.

`COc1ccc(C(=O)Nc2cc(I)c(O)c3ncccc23)cc1OC` gave an IC50 [2] of 7.36 µM and an Activity [3] of 1.3 equiv.

Work on `COc1ccc(C(=O)Nc2cc(I)c(O)c3ncccc23)cc1OC1CCCC1.Cl` yielded an IC50 [2] of 0.597 µM, an Activity [3] of 1.01 equiv and a Papp at 10 h, 100 ug/ml [6] of 5.86 ×10⁻⁶ cm/s.

Compound `O=C(Nc1ccc2cccc(O)c2n1)c1ccc(OC(F)F)c(OCC2CC2)c1` has an IC50 [2] of 4.06 µM, an Activity [3] of 0.34 equiv and a Papp at 10 h, 100 ug/ml [6] of 15.8 ×10⁻⁶ cm/s.
